SMILES strings stand for the structures.

We go through ten molecules from ChEMBL document CHEMBL1144398, “Structure-based design, parallel synthesis, structure-activity relationship, and molecular modeling studies of thiocarbamates, new potent non-nucleoside HIV-1 reverse transcriptase inhibitor isosteres of phenethylthiazolylthiourea derivatives” (J Med Chem, 2005).

Assay [1] deals with MT4. Put plainly: Effective concentration require to protect MT-4 cells from human immunodeficiency virus type 1 induced cytopathogenicity was determined by MTT method. In kind it is functional, cell-based. The method, boiled down:
(§1)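 MT-4 cells infected with HIV-1, with test compounds added. Protection from virus-induced cytopathogenicity was read by MTT. EC50 is the concentration giving 50% protection. Values are means of three separate experiments, with variation among triplicates under 10%. Trovirdine served as the reference.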
A general note: Protection from cytopathic effect is a common read-out in antiviral testing.

Assay [2] deals with MT4. Put plainly: Cytotoxic concentration required to reduce the viability of mock infected MT-4 cells determined by MTT method. The assay is classed as functional. To be noted: Homo sapiens. The method, boiled down:
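Viability of mock-infected MT-4 cells, assayed in parallel with the antiviral test, read by MTT. CC50 is the concentration that lowers viability by 50%. Values are means of three separate experiments, with variation among triplicates under 10%. The highest concentration tested was 100 µM.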
For orientation: Tetrazolium assays rely on reduction of a dye to a coloured formazan, in cell work by metabolically active cells.

Assay [3] deals with MT4. Put plainly: Effective concentration require to protect MT-4 cells from HIV-1 Y181C mutant induced cytopathogenicity was determined by MTT method. The assay is classed as functional, cell-based, Homo sapiens. The gist of the method: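 HIV-1 strains carrying the Y181C RT mutation in MT-4 cells. EC50 is the concentration giving 50% protection from virus-induced cytopathogenicity, read out by MTT. Trovirdine was run as the reference. Values are means of three separate experiments.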

In another assay the test system is C8166. Put plainly: Effective concentration required to reduce the amount of p24 antigen levels in wild type human immunodeficiency virus type 1 infected C8166 cultures. In kind it is functional. The method, boiled down: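 C8166 cultures infected with wild-type HIV-1. p24 antigen in the cultures was measured after compound treatment, and EC90 is the concentration that reduces p24 by 90%. Trovirdine served as the reference.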

The subject of assay [4] is MT4. Put plainly: Ratio of CC50 to that of EC50 determined in MT-4 cells. In kind it is functional. The gist of the method: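 Selectivity index, calculated as CC50/EC50. CC50 came from MTT viability of mock-infected MT-4 cells and EC50 from MTT-read protection of HIV-1-infected MT-4 cells from cytopathogenicity, with both run in parallel. Values are means of three experiments.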

Assay [5] addresses T1, Human immunodeficiency virus type 1 reverse transcriptase (Human immunodeficiency virus 1, UniProt Q72547). Put plainly: Inhibitory concentration against HIV-1 virion reverse transcriptase.
Assay [6] concerns the target T1, Human immunodeficiency virus type 1 reverse transcriptase. Put plainly: Inhibitory concentration against HIV-1 mutant reverse transcriptase (K103R).
In assay [7] the target is Human immunodeficiency virus type 1 reverse transcriptase (Human immunodeficiency virus 1, UniProt Q72547, Y181C). Put plainly: Inhibitory concentration against HIV-1 mutant reverse transcriptase (Y181C).
For assay [8], the target named is Human immunodeficiency virus type 1 reverse transcriptase (Human immunodeficiency virus 1, UniProt Q72547, K103N/Y181C). Put plainly: Inhibitory concentration against HIV-1 mutant reverse transcriptase (K103N+Y181C).
The target in assay [9] is T1, Human immunodeficiency virus type 1 reverse transcriptase. Put plainly: Inhibitory concentration against HIV-1 wild type reverse transcriptase (IIIB).
Assay [10] has as its system MT4. Put plainly: Effective concentration require to inhibit human immunodeficiency virus type 1 induced cytopathogenicity in MT-4 cells determined by MTT method. In kind it is functional, cell-based. The method, boiled down: as §1

Consider `O=C1c2ccccc2C(=O)N1CCOC(=S)Nc1ccc(Cl)cc1`, for which the EC50 (as a rule, the concentration at which the effect is half-maximal) turned out to be 0.04 µM in the assay on MT4 [1] and 2.3 µM in the assay with MT4 [3]. Also, the CC50 (usually the concentration giving 50% cytotoxicity) in the assay on MT4 [2] is greater than 100 µM. Further, in the assay on C8166, the EC90 – broadly, the concentration at which the effect reaches the 90% level – amounted to 0.04 µM. The SI in the assay with MT4 [4] is given as greater than 2500.
Consider `O=C1c2ccccc2C(=O)N1CCOC(=S)Nc1ccc(Br)cc1`, for which the EC50 in the assay with MT4 [1] came to 0.03 µM; in the assay with MT4 [3], 2.4 µM. This molecule also had a CC50 in the assay with MT4 [2] greater than 100 µM. In addition, in the assay with C8166, the EC90 stood at 0.015 µM. Besides, the SI with MT4 [4] is reported as greater than 3333.
With `O=C1c2ccccc2C(=O)N1CCOC(=S)Nc1ccccc1`, in the assay with MT4 [1], the EC50 came out at 1.2 µM. The CC50 in the assay on MT4 [2] was greater than 100 µM. In assay [5], the IC50 (in general, the concentration needed to halve the response being measured) was determined as 0.6 µM. For the same molecule, the SI in the assay with MT4 [4] is listed as greater than 83.3.
`O=C1c2ccccc2C(=O)N1CCOC(=S)Nc1ccc(I)cc1` registered an EC50 with MT4 [1] of 0.02 µM. The same molecule gave a CC50 with MT4 [2] greater than 100 µM. In addition, the IC50 in [6] is 2.3 µM; in [7], greater than 20 µM; in [8], greater than 20 µM; in assay [9], 0.09 µM. In addition, in the assay on C8166, it took 0.04 µM to reach the 90% level (EC90). Moreover, in the assay with MT4 [4], the SI is greater than 5000.
For the molecule `O=C(O)c1ccccc1C(=O)NCCO/C(S)=N\c1ccc(I)cc1`, the EC50 in the assay with MT4 [1] is 0.13 µM. Moreover, the CC50 in the assay with MT4 [2] is greater than 100 µM. Moreover, the IC50 in [6] was greater than 20 µM; in assay [7], 4.8 µM; in assay [8], greater than 20 µM; in assay [9] it was 1.7 µM. Moreover, in the assay with MT4 [4], the SI was greater than 769.
`O=C1c2ccccc2C(=O)N1CCOC(=S)Nc1ccc(F)cc1`: the results for the EC50 in the assay with MT4 [1] and with MT4 [3] were 0.1 µM and 38 µM, respectively. This molecule came in with a CC50 with MT4 [2] greater than 100 µM. The same molecule registered an EC90 in the assay on C8166 of 0.1 µM. The SI in the assay on MT4 [4] was greater than 1000.
On to `Cc1ccc(NC(=S)OCCN2C(=O)c3ccccc3C2=O)cc1`, for which the EC50 came out at 0.02 µM in the assay with MT4 [1] and 1.8 µM in the assay with MT4 [10]. Moreover, the CC50 in the assay on MT4 [2] was greater than 100 µM. In the assay with C8166, this molecule showed an EC90 of 0.015 µM. In addition, the SI with MT4 [4] is recorded as greater than 5000.
As for `N#Cc1ccc(NC(=S)OCCN2C(=O)c3ccccc3C2=O)cc1`, the EC50 in the assay with MT4 [1] came to 0.07 µM; with MT4 [3], 5.9 µM. Also, the CC50 with MT4 [2] was greater than 100 µM. Moreover, the 90% effect level in the assay on C8166 (EC90) was put at 0.1 µM. Moreover, in the assay with MT4 [4], the SI is listed as greater than 1429.
Regarding `O=C1c2ccccc2C(=O)N1CCOC(=S)Nc1ccc([N+](=O)[O-])cc1`, the EC50 with MT4 [1] is 0.04 µM; in the assay with MT4 [3] it was 6 µM. The molecule further gave a CC50 with MT4 [2] of 65 µM. Besides, the 90% effect level in the assay on C8166 (EC90) was put at 0.03 µM. Also, the SI in the assay with MT4 [4] came out at 1625.
`Cl.S=C(NCCc1ccccn1)Nc1ccc(Br)cn1` [TROVIRDINE HYDROCHLORIDE]: the EC50 in the assay with MT4 [1] is 0.02 µM; in the assay on MT4 [3], 1.2 µM. The molecule also registered a CC50 in the assay on MT4 [2] of 60 µM. Moreover, the IC50 was greater than 20 µM in assay [6], 15 µM in assay [7], greater than 20 µM in assay [8] and 1.03 µM in assay [9]. The EC90 in the assay with C8166 was 0.015 µM. Besides, the SI with MT4 [4] is reported as 3000.
